Results published in ChEMBL document CHEMBL4196180, “Semisynthesis of ω-Hydroxyalkylcarbonate Derivatives of Hydroxytyrosol as Antitrypanosome Agents” (J Nat Prod, 2018).

Key:
[1] = system: Trypanosoma brucei brucei; experiment: Anti-parasitic activity against Trypanosoma brucei brucei 427 infected in human MRC5 cells assessed as reduction in parasite proliferation after 72 hrs by Alamar blue assay; format: functional, organism-based; settings: Trypanosoma brucei, 427, 72 h; in the assay text read “bloodstream forms” for “infected in human MRC5 cells”
Outline: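 Bloodstream-form T. brucei brucei single-marker S427 (S16), grown in HMI-9 with 10% hiFBS at 37 °C, 5% CO2. Parasites seeded at 1 × 10^4 BSF/mL with increasing compound concentrations for 72 h at 37 °C, 5% CO2. Proliferation read by alamarBlue fluorescence (ex 550/em 590 nm); IC50 = 50% inhibition of parasite growth.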

[2] = system: Trypanosoma brucei brucei; experiment: Potency index, ratio of hydroxytyrosol IC50 to compound IC50 for Trypanosoma brucei brucei 427 […]; format: functional
Outline: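 Activity gain calculated as IC50 of hydroxytyrosol against bloodstream-form T. brucei divided by IC50 of the derivative. Both come from the 72 h alamarBlue assay.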

[3] = system: MRC5; experiment: Cytotoxicity against human MRC5 cells assessed as inhibition of cell growth after 72 hrs by MTT assay; format: cell-based; settings: MRC5, 72 h
Outline: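 MRC-5 lung fibroblasts kept in low-glucose DMEM with 10% hiFBS and penicillin/streptomycin at 37 °C, 5% CO2, 100% humidity. Cells trypsinized (0.25%), seeded at 5000 cells/well with increasing compound concentrations, incubated 72 h at 37 °C. MTT colorimetric read-out; IC50 = concentration inhibiting growth 50% vs untreated cells.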

[4] = Selectivity index, ratio of IC50 for MRC5 cells to IC50 for Trypanosoma brucei brucei 427 […]; format: toxicity, cell-based; settings: read-out: Ratio IC50
[5] = system: Trypanosoma brucei brucei; experiment: Anti-parasitic activity against Trypanosoma brucei brucei 427 bloodstream forms assessed as reduction in parasite proliferation after 72 hrs by Alamar blue assay; settings: Trypanosoma brucei, 427, 72 h

IC50 [5] | SMILES | IC50 [1] | Ratio IC50 [2] | IC50 [3] | selectivity ratio [4]
 | O=C(OCCCCOC(=O)OCCc1ccc(OCc2ccccc2)c(OCc2ccccc2)c1)OCCc1ccc(OCc2ccccc2)c(OCc2ccccc2)c1 | > 10 µM |  |  | 
 | O=C(OCCCCCCOC(=O)OCCc1ccc(OCc2ccccc2)c(OCc2ccccc2)c1)OCCc1ccc(OCc2ccccc2)c(OCc2ccccc2)c1 | 8.1 µM | 5.9 |  | 
 | O=C(OCCCCCCO)OCCc1ccc(O)c(O)c1 | 4.1 µM | 11.6 | > 50 µM | > 12
 | O=C(OCCCCOC(=O)OCCc1ccc(O)c(O)c1)OCCc1ccc(O)c(O)c1 | 4 µM | 12 | > 50 µM | > 13
 | CCCCCCCCCCCCOC(=O)OCCc1ccc(O)c(O)c1 | 1.1 µM | 44.4 | 12.4 µM | 12
5.7 µM | O=C(OCCCCCCCCO)OCCc1ccc(OCc2ccccc2)c(OCc2ccccc2)c1 |  | 8.3 |  | 
 | CCCCCCOC(=O)OCCc1ccc(OCc2ccccc2)c(OCc2ccccc2)c1 | > 10 µM |  |  | 
5.7 µM | O=C(OCCOC(=O)OCCc1ccc(OCc2ccccc2)c(OCc2ccccc2)c1)OCCc1ccc(OCc2ccccc2)c(OCc2ccccc2)c1 |  | 8.4 |  | 
 | CCCCCCOC(=O)OCCc1ccc(O)c(O)c1 | 0.2 µM | 263.9 | 11.2 µM | 62
 | O=C(OCCO)OCCc1ccc(O)c(O)c1 | 6.4 µM | 7.4 |  | 
1.5 µM | O=C(OCCCCCCCCO)OCCc1ccc(O)c(O)c1 |  | 32.8 | > 50 µM | > 35
 | O=C(OCCc1ccc(O)c(O)c1)OCCc1ccc(O)c(O)c1 | 1.3 µM | 37.1 | > 50 µM | > 39
 | CCCCCCCCCCCCCCCCOC(=O)OCCc1ccc(O)c(O)c1 | 6.2 µM | 7.7 |  | 
 | O=C(OCCCCO)OCCc1ccc(OCc2ccccc2)c(OCc2ccccc2)c1 | > 10 µM |  |  | 
 | O=C(OCCCCCCOC(=O)OCCc1ccc(O)c(O)c1)OCCc1ccc(O)c(O)c1 | 2.1 µM | 22.6 | > 50 µM | > 24
 | O=C(OCCCCCCO)OCCc1ccc(OCc2ccccc2)c(OCc2ccccc2)c1 | 4.1 µM | 11.6 | > 50 µM | > 12
 | CCCCCCCCCCCCOC(=O)OCCc1ccc(OCc2ccccc2)c(OCc2ccccc2)c1 | > 10 µM |  |  | 
 | O=C(OCCCCO)OCCc1ccc(O)c(O)c1 | > 10 µM |  |  | 
 | O=C(OCCc1ccc(OCc2ccccc2)c(OCc2ccccc2)c1)OCCc1ccc(OCc2ccccc2)c(OCc2ccccc2)c1 | > 10 µM |  |  | 
0.5 µM | CCCCCCCCOC(=O)OCCc1ccc(O)c(O)c1 |  | 89.6 | 37.9 µM | 72
 | O=C(OCCCCCCCCOC(=O)OCCc1ccc(OCc2ccccc2)c(OCc2ccccc2)c1)OCCc1ccc(OCc2ccccc2)c(OCc2ccccc2)c1 | 6.2 µM | 7.7 |  | 
 | CCOC(=O)OCCc1ccc(O)c(O)c1 | 1.4 µM | 33.7 | 34.5 µM | 25
 | CCCCCCCCCCCCCCOC(=O)OCCc1ccc(O)c(O)c1 | 1.4 µM | 33.2 | 9.1 µM | 6
 | O=C(OCCO)OCCc1ccc(OCc2ccccc2)c(OCc2ccccc2)c1 | 9.4 µM | 5 |  | 
 | O=C(OCCCCCCCCOC(=O)OCCc1ccc(O)c(O)c1)OCCc1ccc(O)c(O)c1 | 1 µM | 47.5 | > 50 µM | > 50
 | O=C(OCCOC(=O)OCCc1ccc(O)c(O)c1)OCCc1ccc(O)c(O)c1 | 3.8 µM | 12.6 | > 50 µM | > 13
 | CCCCOC(=O)OCCc1ccc(O)c(O)c1 | 7.2 µM | 6.6 |  | 
